Test results: ChEMBL document CHEMBL1137766, “Synthesis and biological evaluation of 3,4,6-triaryl-2-pyranones as a potential new class of anti-breast cancer agents” (Bioorg Med Chem, 2009)

System: Vero
Assay: Cytotoxicity against african green monkey Vero cells after 48 hrs by MTT assay
Assay type: cell-based
Conditions: chlorocebus sabaeus

In the case of `O=c1oc(-c2ccccc2)cc(-c2ccc(OCCN3CCCC3)cc2)c1-c1ccccc1`, the Activity is reported as “Toxic”.

System: MDA-MB-231
Assay: Antiproliferative activity against human estrogen receptor deficient MDA-MB-231 cells after 48 hrs by MTT assay
Assay type: functional, cell-based
Conditions: MDA-MB-231, 48 h
Method in brief: (§1)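 MTT reduction: 1 × 10⁴ cells/well seeded in DMEM with 10% FBS, incubated 24 h at 37 °C in CO₂. Compounds diluted in culture medium and applied for 48 h. MTT (5 mg/mL stock) added for 4 h, formazan dissolved in DMSO, absorbance read at 540 nm. IC50 taken from growth inhibition. Vehicle control 0.001% DMSO.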

Point of comparison: `O=c1oc(-c2ccccc2)cc(-c2ccc(OCCN3CCCC3)cc2)c1-c1ccccc1`, IC50 9 µM. Against it:
- O=c1oc(-c2ccc(O)cc2)cc(-c2ccccc2)c1-c1ccc(O)cc1 — higher, > 100 µM
- O=c1oc(-c2ccc(OCCN3CCCCC3)cc2)cc(-c2ccccc2)c1-c1ccccc1 — higher, > 100 µM
- O=c1oc(-c2ccccc2)cc(-c2ccc(O)cc2)c1-c1ccccc1 — higher, > 100 µM
- O=c1oc(-c2ccccc2)cc(-c2ccccc2)c1-c1ccc(OCCN2CCCC2)cc1 — higher, > 100 µM
- COc1ccc(-c2cc(-c3ccccc3)oc(=O)c2-c2ccc(O)cc2)cc1 — higher, > 100 µM
- O=c1oc(-c2ccccc2)cc(-c2ccccc2)c1-c1ccc(OCCN2CCCCC2)cc1 — higher, > 100 µM
- CC/C(=C(\c1ccccc1)c1ccc(OCCN(C)C)cc1)c1ccccc1 [TAMOXIFEN] — 2.2-fold higher, 20 µM

Biological target: T1, Prostaglandin G/H synthase 2 (Homo sapiens, UniProt P35354)
T1 sequence (P35354 whole entry): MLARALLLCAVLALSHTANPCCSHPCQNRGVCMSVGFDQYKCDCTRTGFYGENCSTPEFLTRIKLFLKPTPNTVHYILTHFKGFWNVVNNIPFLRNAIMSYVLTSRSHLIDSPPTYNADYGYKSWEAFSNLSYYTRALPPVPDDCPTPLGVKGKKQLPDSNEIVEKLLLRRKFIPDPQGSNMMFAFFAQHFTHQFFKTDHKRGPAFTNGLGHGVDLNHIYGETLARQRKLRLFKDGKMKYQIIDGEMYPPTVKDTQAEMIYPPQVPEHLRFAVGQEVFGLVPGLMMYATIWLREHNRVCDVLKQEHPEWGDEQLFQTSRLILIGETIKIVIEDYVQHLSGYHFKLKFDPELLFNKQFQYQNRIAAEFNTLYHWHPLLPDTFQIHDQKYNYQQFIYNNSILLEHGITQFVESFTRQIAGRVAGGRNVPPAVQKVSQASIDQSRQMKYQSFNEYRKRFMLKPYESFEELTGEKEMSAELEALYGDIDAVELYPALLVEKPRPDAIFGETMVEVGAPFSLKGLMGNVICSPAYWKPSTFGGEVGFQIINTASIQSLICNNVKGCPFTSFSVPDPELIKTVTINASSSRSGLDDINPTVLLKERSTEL
Conditions: not given

Compound `COc1ccc(-c2cc(-c3ccccc3)c(-c3ccc(S(C)(=O)=O)cc3)c(=O)o2)cc1` has an IC50 of 0.02 µM.

System: not listed separately
Assay: Cytotoxicity against osteoblasts after 48 hrs by MTT assay
Assay type: cell-based
Conditions: osteoblast

In the case of `O=c1oc(-c2ccccc2)cc(-c2ccc(OCCN3CCCC3)cc2)c1-c1ccccc1`, the Activity is reported as “Toxic”.

System: MCF7
Assay: Antiproliferative activity against human MCF7 cells expressing estrogen receptor after 48 hrs by MTT assay
Assay type: functional, cell-based
Conditions: MCF7, 48 h
Method in brief: as §1

Point of comparison: `O=c1oc(-c2ccc(OCCN3CCCCC3)cc2)cc(-c2ccccc2)c1-c1ccccc1`, IC50 24 µM. Against it:
- O=c1oc(-c2ccc(O)cc2)cc(-c2ccccc2)c1-c1ccc(O)cc1 — within 1.5-fold, 26 µM
- O=c1oc(-c2ccccc2)cc(-c2ccc(O)cc2)c1-c1ccccc1 — 1.6-fold higher, 38 µM
- O=c1oc(-c2ccccc2)cc(-c2ccccc2)c1-c1ccc(OCCN2CCCC2)cc1 — within 1.5-fold, 23 µM
- COc1ccc(-c2cc(-c3ccccc3)oc(=O)c2-c2ccc(O)cc2)cc1 — higher, > 50 µM
- O=c1oc(-c2ccccc2)cc(-c2ccccc2)c1-c1ccc(OCCN2CCCCC2)cc1 — higher, > 50 µM
- O=c1oc(-c2ccccc2)cc(-c2ccc(OCCN3CCCC3)cc2)c1-c1ccccc1 — 1.7-fold lower, 14 µM
- CC/C(=C(\c1ccccc1)c1ccc(OCCN(C)C)cc1)c1ccccc1 [TAMOXIFEN] — 2.4-fold lower, 10 µM
